From ChEMBL document CHEMBL1817578, “2-({6-[(3R)-3-amino-3-methylpiperidine-1-yl]-1,3-dimethyl-2,4-dioxo-1,2,3,4-tetrahydro-5H-pyrrolo[3,2-d]pyrimidine-5-yl}methyl)-4-fluorobenzonitrile (DSR-12727): a potent, orally active dipeptidyl peptidase IV inhibitor without mechanism-based inactivation of CYP3A” (Bioorg Med Chem, 2011)
Active and inactive are the calls of the source. No cut-off for these calls is given here.

Columns and labels:
Cytochrome P450 2C8 = biological target: T1, Cytochrome P450 2C8 (Homo sapiens, UniProt P10632); assay: Inhibition of CYP2C8; format: ADME
T1 sequence (P10632 whole entry): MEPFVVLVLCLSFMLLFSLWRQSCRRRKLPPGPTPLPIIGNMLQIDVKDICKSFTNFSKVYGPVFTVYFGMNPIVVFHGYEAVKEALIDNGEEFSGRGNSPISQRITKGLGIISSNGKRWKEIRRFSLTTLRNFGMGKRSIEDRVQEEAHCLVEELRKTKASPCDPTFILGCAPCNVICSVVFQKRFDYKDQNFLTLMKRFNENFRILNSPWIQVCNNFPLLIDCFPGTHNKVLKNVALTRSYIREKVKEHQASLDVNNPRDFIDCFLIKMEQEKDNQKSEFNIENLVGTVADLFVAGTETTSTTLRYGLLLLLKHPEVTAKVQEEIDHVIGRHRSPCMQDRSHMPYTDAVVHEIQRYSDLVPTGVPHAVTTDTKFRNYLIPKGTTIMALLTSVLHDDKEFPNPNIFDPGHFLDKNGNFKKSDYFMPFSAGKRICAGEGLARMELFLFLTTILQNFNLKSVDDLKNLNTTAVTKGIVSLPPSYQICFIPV

[1] = Toxicity in monkey assessed as organ toxicity after 2 weeks repeated dosage; format: organism-based, Macaca mulatta; details: rhesus monkey, in vivo
Summary of the method: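 2-week repeated-dose toxicity study; rats n = 5 per sex, monkeys n = 1 per sex.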

Rattus norvegicus [2] = assay: Antidiabetic activity in po dosed Zucker fatty rat assessed as reduction of blood glucose level pretreated 30 mins before glucose challenge by oral glucose tolerance test; format: functional, organism-based
Summary of the method: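 Male Zucker fatty rats, 10 weeks old, fasted 24 h, with Zucker lean rats as reference. Oral dose of 0.03–1.0 mg/kg in 0.5% methylcellulose, or vehicle alone, 30 min before oral glucose at 2 g/kg. Tail blood taken at -30, 0, 10, 30, 60 and 120 min and deproteinized with perchloric acid. Glucose measured by colorimetric kit (A505–A700) in duplicate. AUC over 0–120 min; n = 4–9; Dunnett test.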

Rattus norvegicus [3] = assay: In vivo inhibition of DPP4 in Zucker fatty rat plasma assessed as AMC production at 3 mg/kg, po after 3 hrs by fluorescence microplate reader analysis; format: functional, organism-based; set-up: dose 3 mg/kg
Summary of the method: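 Male Zucker fatty rats, 9 weeks old, fasted 24 h and kept fasted to 12 h post-dose; test compound solution given by oral gavage at 1.0 or 3.0 mg/kg. Blood sampled at -0.5 h and 0.25–24 h. Plasma DPP-4 measured as AMC release from Gly-Pro-MCA (100 µmol/L working solution), pH 7.8 HEPES buffer, Ex 380/Em 460 nm for 3 min, AMC calibration, duplicates; n = 4–5.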

Cytochrome P450 2A6 = biological target: T2, Cytochrome P450 2A6 (Homo sapiens, UniProt P11509); assay: Inhibition of CYP2A6; format: ADME
T2 sequence (P11509 whole entry): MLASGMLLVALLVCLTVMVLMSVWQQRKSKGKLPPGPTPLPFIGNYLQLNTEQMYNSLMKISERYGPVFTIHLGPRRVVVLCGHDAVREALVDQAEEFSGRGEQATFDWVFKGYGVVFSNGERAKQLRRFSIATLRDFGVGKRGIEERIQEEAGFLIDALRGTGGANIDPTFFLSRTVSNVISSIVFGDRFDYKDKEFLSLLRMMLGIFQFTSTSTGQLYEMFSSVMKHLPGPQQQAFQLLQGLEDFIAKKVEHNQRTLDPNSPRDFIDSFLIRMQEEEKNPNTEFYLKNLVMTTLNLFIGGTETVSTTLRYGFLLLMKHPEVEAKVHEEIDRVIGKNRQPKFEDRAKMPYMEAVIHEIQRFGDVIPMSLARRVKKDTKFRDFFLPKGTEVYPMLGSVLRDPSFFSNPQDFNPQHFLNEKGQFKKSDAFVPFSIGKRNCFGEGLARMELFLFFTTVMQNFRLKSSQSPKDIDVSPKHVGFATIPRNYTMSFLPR

[4] = Clearance in dog at 1 mg/kg, iv; format: ADME, organism-based, Canis lupus familiaris; set-up: dose 1 mg/kg, route intravenous; details: in vivo
[5] = Half life in monkey at 1 mg/kg, iv; format: ADME, organism-based, Macaca mulatta; set-up: dose 1 mg/kg, route intravenous; details: rhesus monkey, in vivo
[6] = biological target: T3, Muscarinic acetylcholine receptor M2 (Homo sapiens, UniProt P08172); assay: Binding affinity to muscarinic receptor 2
T3 sequence (P08172 whole entry): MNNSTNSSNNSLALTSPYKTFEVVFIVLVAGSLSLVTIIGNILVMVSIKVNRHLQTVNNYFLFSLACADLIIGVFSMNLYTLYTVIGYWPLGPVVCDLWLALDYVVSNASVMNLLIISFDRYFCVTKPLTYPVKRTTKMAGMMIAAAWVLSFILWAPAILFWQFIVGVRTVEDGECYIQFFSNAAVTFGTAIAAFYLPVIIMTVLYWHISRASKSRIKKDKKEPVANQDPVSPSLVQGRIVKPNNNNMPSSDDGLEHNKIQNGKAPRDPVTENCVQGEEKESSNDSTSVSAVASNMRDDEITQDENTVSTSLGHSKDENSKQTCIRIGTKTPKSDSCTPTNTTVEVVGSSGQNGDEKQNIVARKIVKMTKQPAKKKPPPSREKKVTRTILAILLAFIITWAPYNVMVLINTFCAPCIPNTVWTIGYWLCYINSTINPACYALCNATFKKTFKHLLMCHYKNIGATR

Xaa-Pro aminopeptidase 2 = Xaa-Pro aminopeptidase 2 (Homo sapiens, UniProt O43895); assay: Inhibition of aminopeptidase P
[7] = Cmax in Zucker fatty rat at 3 mg/kg, po after 3 hrs; format: ADME, organism-based; set-up: dose 3 mg/kg, route oral; details: in vivo
[8] = biological target: T4, Muscarinic acetylcholine receptor M4 (Homo sapiens, UniProt P08173); assay: Binding affinity to muscarinic receptor 4
T4 sequence (P08173 whole entry): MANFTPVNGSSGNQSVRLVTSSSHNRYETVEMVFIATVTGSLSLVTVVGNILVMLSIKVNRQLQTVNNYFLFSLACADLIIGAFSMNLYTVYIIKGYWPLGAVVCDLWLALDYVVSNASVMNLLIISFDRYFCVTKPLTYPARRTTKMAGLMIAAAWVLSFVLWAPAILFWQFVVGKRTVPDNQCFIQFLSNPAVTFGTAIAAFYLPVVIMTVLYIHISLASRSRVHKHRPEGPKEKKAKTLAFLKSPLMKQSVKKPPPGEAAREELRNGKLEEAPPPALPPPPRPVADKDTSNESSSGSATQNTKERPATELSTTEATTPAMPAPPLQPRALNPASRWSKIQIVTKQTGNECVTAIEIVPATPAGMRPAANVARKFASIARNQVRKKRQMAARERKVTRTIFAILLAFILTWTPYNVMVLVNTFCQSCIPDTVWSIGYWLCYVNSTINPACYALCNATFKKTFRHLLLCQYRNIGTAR

[9] = Clearance in rat at 1 mg/kg, iv; format: ADME, organism-based; set-up: dose 1 mg/kg, route intravenous; details: in vivo

Chain of Xaa-Pro aminopeptidase 2 (O43895 whole entry): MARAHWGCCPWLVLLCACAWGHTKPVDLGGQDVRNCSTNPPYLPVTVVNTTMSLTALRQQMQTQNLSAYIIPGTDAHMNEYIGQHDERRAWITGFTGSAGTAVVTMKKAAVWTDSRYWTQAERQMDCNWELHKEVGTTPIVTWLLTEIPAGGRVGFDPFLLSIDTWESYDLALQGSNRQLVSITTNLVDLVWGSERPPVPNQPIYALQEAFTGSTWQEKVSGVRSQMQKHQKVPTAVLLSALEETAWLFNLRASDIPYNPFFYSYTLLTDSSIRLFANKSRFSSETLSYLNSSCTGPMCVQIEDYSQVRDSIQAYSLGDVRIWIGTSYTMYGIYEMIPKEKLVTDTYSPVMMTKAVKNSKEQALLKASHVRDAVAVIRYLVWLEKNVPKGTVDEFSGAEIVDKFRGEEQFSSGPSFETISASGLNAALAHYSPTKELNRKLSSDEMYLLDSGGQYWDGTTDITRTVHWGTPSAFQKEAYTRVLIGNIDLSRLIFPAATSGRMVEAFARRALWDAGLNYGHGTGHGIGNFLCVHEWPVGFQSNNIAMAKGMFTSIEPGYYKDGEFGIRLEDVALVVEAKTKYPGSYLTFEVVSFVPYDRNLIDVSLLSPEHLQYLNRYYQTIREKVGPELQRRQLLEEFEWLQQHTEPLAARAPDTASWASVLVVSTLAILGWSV

In the case of `Cn1c(=O)c2c(cc(N3CCC[C@@](C)(N)C3)n2Cc2cc(F)ccc2C#N)n(C)c1=O`, the IC50 (Cytochrome P450 2C8) is reported as over 50 µM, the NOAEL at 336 h [1] is reported as 60 mg/kg/day and the Activity (Rattus norvegicus [2]) is reported as “Dose-dependent effect”. For the same compound, the inhibition (Rattus norvegicus [3]) was “Active”, the IC50 (Cytochrome P450 2A6) was over 50 µM and the clearance [4] was 29 mL/min/kg. The half-life [5] was 4.8 h, the IC50 [6] was over 10 µM and the IC50 (Xaa-Pro aminopeptidase 2) was over 50 µM. The Cmax [7] was 309 ng/mL, the IC50 [8] was over 10 µM and the clearance [9] was 40 mL/min/kg.
